Reference: ChEMBL document CHEMBL1145884, “Synthesis and biological activity of novel 1beta-methylcarbapenems with oxyiminopyrrolidinylamide moiety” (2003)
Values after ≈ are worked out from the molar mass of the structure shown.

Assays:
Pseudomonas aeruginosa [1] = assay: Antibacterial activity against Pseudomonas aeruginosa 1592E
Enterobacter cloacae = assay: Antibacterial activity against Enterobacter cloacae 1321E; format: functional
How it was run: (§1)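 MIC was determined by agar dilution on Mueller–Hinton medium.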

Salmonella typhimurium = assay: Antibacterial activity against Salmonella Typhimurium; format: functional, Salmonella enterica subsp. enterica serovar Typhimurium; settings: Salmonella enterica
How it was run: as §1

Escherichia coli [2] = assay: Antibacterial activity against Escherichia coli 1507E; format: functional
How it was run: as §1

Escherichia coli [3] = assay: Antibacterial activity against Escherichia coli 078; format: functional
How it was run: as §1

Pseudomonas aeruginosa [4] = assay: Antibacterial activity against Pseudomonas aeruginosa 1771M; format: functional
How it was run: as §1

Klebsiella aerogenes = assay: Antibacterial activity against Klebsiella aerogenes 1522E; format: functional
How it was run: as §1

Pseudomonas aeruginosa [5] = assay: Antibacterial activity against Pseudomonas aeruginosa 9027; format: functional
How it was run: as §1

Streptococcus pyogenes = assay: Antibacterial activity against Streptococcus pyogenes 308A; format: functional
Staphylococcus aureus [6] = assay: Antibacterial activity against Staphylococcus aureus 503; format: functional
Staphylococcus aureus [7] = assay: Antibacterial activity against Staphylococcus aureus SG 511; format: functional
[8] = Compound was evaluated for its relative half life of hydrolysis to meropenem by partially purified porcine renal dihydropeptidase-I (DHP-I); format: functional; settings: Sus scrofa
Staphylococcus aureus [9] = assay: Antibacterial activity against Staphylococcus aureus 285; format: functional

| MIC (Pseudomonas aeruginosa [1]) [µg/mL] | MIC (Enterobacter cloacae) [µg/mL] | MIC (Salmonella typhimurium) [µg/mL] | MIC (Escherichia coli [2]) [µg/mL] | MIC (Escherichia coli [3]) [µg/mL] | MIC (Pseudomonas aeruginosa [4]) [µg/mL] | MIC (Klebsiella aerogenes) [µg/mL] | MIC (Pseudomonas aeruginosa [5]) [µg/mL] | MIC (Streptococcus pyogenes) [µg/mL] | MIC (Staphylococcus aureus [6]) [µg/mL] | MIC (Staphylococcus aureus [7]) [µg/mL] | MIC (Staphylococcus aureus [9]) [µg/mL] | Compound | relative t1/2 (DHP-I hydrolysis vs meropenem) [8] |
| --- | --- | --- | --- | --- | --- | --- | --- | --- | --- | --- | --- | --- | --- |
| 3.12 (≈ 6.91 µM) | 0.049 (≈ 0.108 µM) | 0.098 (≈ 0.217 µM) | 0.049 (≈ 0.108 µM) | 0.049 (≈ 0.108 µM) | 0.781 (≈ 1.73 µM) | 0.049 (≈ 0.108 µM) | 0.391 (≈ 0.864 µM) | – | – | – | – | CO/N=C1/CCN(C(=O)[C@@H]2C[C@H](SC3=C(C(=O)O)N4C(=O)[C@H]([C@@H](C)O)[C@H]4[C@H]3C)CN2)C1 | – |
| 0.391 (≈ 0.81 µM) | 0.025 (≈ 0.0518 µM) | 0.049 (≈ 0.102 µM) | 0.025 (≈ 0.0518 µM) | 0.013 (≈ 0.0269 µM) | 0.195 (≈ 0.404 µM) | 0.049 (≈ 0.102 µM) | 0.391 (≈ 0.81 µM) | 0.013 (≈ 0.0269 µM) | 0.098 (≈ 0.203 µM) | 0.098 (≈ 0.203 µM) | 0.195 (≈ 0.404 µM) | C[C@@H](O)[C@H]1C(=O)N2C(C(=O)O)=C(S[C@@H]3CN[C@H](C(=O)N4C/C(=N\O)C(C(=O)O)C4)C3)[C@H](C)[C@H]12 (some centres not stated) | 0.54 |
| 0.195 (≈ 0.405 µM) | 0.025 (≈ 0.0519 µM) | 0.098 (≈ 0.203 µM) | 0.049 (≈ 0.102 µM) | 0.025 (≈ 0.0519 µM) | 0.098 (≈ 0.203 µM) | 0.098 (≈ 0.203 µM) | 0.391 (≈ 0.812 µM) | 0.004 (≈ 0.00831 µM) | 0.049 (≈ 0.102 µM) | 0.098 (≈ 0.203 µM) | 0.195 (≈ 0.405 µM) | CO/N=C1\CN(C(=O)[C@@H]2C[C@H](SC3=C(C(=O)O)N4C(=O)[C@H]([C@@H](C)O)[C@H]4[C@H]3C)CN2)CC1CN (some centres not stated) | 0.25 |
| 3.12 (≈ 6.12 µM) | 0.025 (≈ 0.049 µM) | 0.049 (≈ 0.096 µM) | 0.049 (≈ 0.096 µM) | 0.013 (≈ 0.0255 µM) | 0.391 (≈ 0.766 µM) | 0.049 (≈ 0.096 µM) | 6.25 (≈ 12.2 µM) | 0.013 (≈ 0.0255 µM) | 0.195 (≈ 0.382 µM) | 0.195 (≈ 0.382 µM) | 0.391 (≈ 0.766 µM) | CCOC(=O)C1CN(C(=O)[C@@H]2C[C@H](SC3=C(C(=O)O)N4C(=O)[C@H]([C@@H](C)O)[C@H]4[C@H]3C)CN2)C/C1=N\O (some centres not stated) | 0.26 |
